# Rows were chosen to be rich in hits. Some 1.5% of all compounds tested hit in one or more screens of this group.
# NR1D1 modulator = Rev-erb alpha (human) modulation | 370,000 compounds, 0.79% hits | AID 1259318 | activity, % at 10 µM | Rev-erbα–FITC-DNA binding, fluorescence polarization, 90 min;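 active = activity above about 14%, limit read from the data; passing the limit was not always enough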
# NR2E3 ag-1 = human photoreceptor-specific nuclear receptor agonism; Q9Y5X4; CHO-S Gal4-NCOR/VP16-NR2E3 two-hybrid, luciferase; inhibition of corepressor binding, % at 3.98 µM; 360,000 compounds, 0.35% hits; AID 602229;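 active = inhibition above the mean of all tested compounds plus 3 SD, cut at about 70% in these data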;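 also: higher means lower luciferase signal from less NR2E3 corepressor binding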
# Target sequence (Q9Y5X4 whole entry, looked up, the tested form may be a part): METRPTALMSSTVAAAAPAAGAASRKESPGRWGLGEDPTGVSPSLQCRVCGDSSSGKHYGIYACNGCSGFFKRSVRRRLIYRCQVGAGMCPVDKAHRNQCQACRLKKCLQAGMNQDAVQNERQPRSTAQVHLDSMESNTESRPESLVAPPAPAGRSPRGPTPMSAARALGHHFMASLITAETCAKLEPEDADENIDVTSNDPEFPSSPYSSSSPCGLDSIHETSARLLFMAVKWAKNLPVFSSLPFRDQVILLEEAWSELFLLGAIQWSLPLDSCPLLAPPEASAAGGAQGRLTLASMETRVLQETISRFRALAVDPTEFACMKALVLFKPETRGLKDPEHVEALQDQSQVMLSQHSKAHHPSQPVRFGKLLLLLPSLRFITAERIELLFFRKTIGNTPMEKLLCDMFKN
# PG9 binder = PG9 antibody binding by small molecule; TR-FRET gp120-PG9 antibody binding; inhibition, % at 6.7 µM; 360,000 compounds, 0.43% hits; AID 624416; in the data active = inhibition above about 8.5%
# NR2E3 ag-2 = activates human photoreceptor nuclear receptor NR2E3; Q9Y5X4; 320,000 compounds, 0.12% hits; GST-NR2E3/biotin-RetCOR TR-FRET, 1536-well; inhibition of corepressor binding, % at 4.78 µM; AID 2300;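 active = percent inhibition above the cutoff of mean plus 3 SD of all tested compounds, set per screening campaign, cut at about 20% in these data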
#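 System: GST-tagged NR2E3 plus biotinylated RetCOR corepressor; Buffer or medium: pH 7.5 Tris-based buffer; Probe or stimulus: RetCOR corepressor, biotinylated, 7 nM; Doses: compound at 4.8 µM, single dose; Schedule: 5 h incubation at 4 °C; Technique: time-resolved FRET; Evaluation: percent inhibition of TR-FRET ratio; Replication: one well per compound, singlicate testing.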
# NR2E3 ag confirm = confirmation of human NR2E3 agonists; shares compounds with NR2E3 ag-1; CHO-S mammalian two-hybrid NR2E3-NCOR, luciferase luminescence; inhibition, % at 3.98 µM; 2,300 compounds, 51% hits;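 active = average inhibition above a cutoff equal to the mean inhibition of all tested compounds plus one SD, cut at about 70% in these data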
# VP16 counter = GAL4-VP16 reporter inhibition in NR2E3 agonist counterscreen | shares compounds with NR2E3 ag-1 | inhibition, % at 3.98 µM | CHO-S GAL4-VP16 luciferase reporter, luminescence | 2,300 compounds, 29% hits;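 active = mean inhibition above a cutoff equal to the average over all tested compounds plus one standard deviation, cut at about 70% in these data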;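 also: luciferase from a UAS reporter driven by GAL4-VP16 transactivation; higher means less reporter light so more repression of VP16 activity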
# Numbers stand for hits; . = inactive; / = no result shown.
SMILES,NR1D1 modulator,NR2E3 ag-1,PG9 binder,NR2E3 ag-2,NR2E3 ag confirm,VP16 counter
CC(=O)c1ccc(S(=O)(=O)Nc2ccc(-n3cnnn3)cc2)cc1,.,.,.,.,/,/
O=C(O)c1sc2cc(C(F)(F)F)cnc2c1-c1cccs1,.,.,.,.,/,/
CN(Cc1ccccc1)C(=O)OCc1cn(Cc2ccccc2C(F)(F)F)nn1,.,/,/,/,/,/
Cc1[nH]n2c(=O)cc(-c3ccc([N+](=O)[O-])cc3)nc2c1-c1ccccc1,.,97,.,.,99,.
O=c1[nH]sc2ccccc12,.,75,.,/,.,.
Brc1ccc2ncnc(NCc3ccccc3)c2c1,.,.,.,.,91,85
COc1ccc(C(=O)NCCNc2nc3c(C)cccc3cc2C#N)cc1,.,.,.,.,/,/
CC(=O)c1c(C)oc2ccc(NS(=O)(=O)c3cccs3)cc12,.,.,.,.,/,/
Cc1ccc(OCC(=O)c2cc(C)n(-c3ccccc3)c2C)c([N+](=O)[O-])n1,.,73,.,.,.,.
Fc1ccc2[nH]c3c(N4CCc5ccccc5C4)ncnc3c2c1,.,73,.,.,94,87
Nc1nc(=O)n([C@@H]2CS[C@@H](CO)O2)cc1F,.,/,/,/,/,/
O=C(CCCN1C(=O)S/C(=C\c2ccccc2)C1=O)NNC(=O)c1ccccc1O,.,.,.,.,.,.
O=[N+]([O-])c1ccc(N2CCN(C(=S)NCc3ccc(Cl)cc3)CC2)cc1,.,.,.,.,91,.
CC(C)(C)OC(=O)NCCCCCc1cn([C@@H](CO)C(=O)NCCCCCCCCCCC(=O)N2CCN(C(=O)OC(C)(C)C)CC2)nn1,.,.,.,.,83,74
C[C@H]1[C@@H](OC(=O)NCc2ccc(C(F)(F)F)cc2)CC[C@@]23CCCN2C(=O)CCC[C@@H]13,.,/,/,/,/,/
COc1ccc(NC(=O)C(C)(C)Oc2ccc(Cl)cc2)cn1,.,.,.,.,/,/
Cc1cccc2sc(=S)[nH]c12,.,.,.,/,/,/
COc1ccccc1CNc1nc(NCc2ccccc2)nc2ccsc12,.,.,.,/,.,.
CCCCCc1ccc(C)cc1O,.,/,/,/,/,/
COCCn1c(C)cc(C(=O)COc2ccc(C)nc2[N+](=O)[O-])c1C,.,.,.,.,77,.
CCC1(O)C(=O)OCc2c1cc1n(c2=O)Cc2cc3c(N)cccc3nc2-1 (stereo not given),.,86,.,/,94,.
CCNS(=O)(=O)c1ccc(NC(=O)c2ccc(Cn3cc(Br)cn3)o2)cc1,.,.,.,.,/,/
CCCOc1ccc(Cn2cnc3ccccc32)cc1,.,.,.,.,77.8,.
CS(=O)(=O)c1ccc2nc(NC(=O)c3cc([N+](=O)[O-])cc([N+](=O)[O-])c3)sc2c1,.,.,.,.,/,/
CC1CCCC/C1=N\NC(=S)NCCc1ccccc1 (stereo not given),.,.,.,.,.,.
SMILES,NR1D1 modulator,NR2E3 ag-1,PG9 binder,NR2E3 ag-2,NR2E3 ag confirm,VP16 counter
C=C1CC[C@H](O)C/C1=C/C=C1\CCC[C@]2(C)C([C@H](C)/C=C/[C@H](C)C(C)C)CC[C@@H]12 (stereo not given in full),.,/,/,/,/,/
CCC(=O)c1cc2c(cc1NC(=O)c1ccc(C)cc1)OCCO2,.,.,.,.,/,/
CCCCCCCCNc1ncnc2ccccc12,/,92,/,.,99,92
CN1CCN(NC(=S)Nc2ccc(OC(F)F)cc2)CC1,.,.,.,.,/,/
CC(=O)c1sc(C(C)(C)C)cc1NC(=O)/C=C/C(=O)O,.,.,.,.,/,/
COC1C=CC=C(C)C(=O)NC2=CC(=O)C(N)=C(CC(C)CC(OC)C(O)C(C)C=C(C)C1OC(N)=O)C2=O (stereo not given),.,90.7,.,/,97.3,.
Cc1c(Cc2ccccc2)sc(/N=C/c2ccc3ccccc3c2)c1C(N)=O,/,.,/,.,/,/
C=CCn1c(SCC(=O)Nc2ccc(CCCC)cc2)nnc1-c1ccc(Cl)cc1,.,/,/,/,/,/
N#Cc1c(Cl)nsc1NC(=O)c1ccccc1,.,85,.,.,99,88
